# From paper PMC3685407 (Neuropharmacology, 2013)
# Read-outs that look alike come from different tables or passages of the source.
# Key:
# [1] = test system: L-dopa-induced AIMs in parkinsonian rats; conditions: cited from earlier work
# [2] = target: muscle nAChRs (Homo sapiens, UniProt P02708+P07510+Q07001); assay: biochemical; assay type: binding
# [3] = test system: L-dopa-induced AIMs in 6-OHDA lesioned rats; conditions: cited from earlier work
# [4] = test system: L-dopa-induced dyskinesias in Parkinson’s disease patients; conditions: small clinical trial, ref http://www.neuraltus.com/pages/news.html; cited from earlier work
# [5] = target: human α7 nAChRs (Homo sapiens, UniProt P36544); assay: biochemical; assay type: binding
# [6] = target: human α3β4 nAChRs (Homo sapiens, UniProt P30926+P32297); assay: Competition membrane binding
# [7] = test system: L-dopa-induced AIMs in 6-OHDA lesioned rats; assay: L-dopa-induced AIMs in rats with severe unilateral 6-OHDA lesion; assay type: in vivo, rat; conditions: for AIM subtypes significantly affected by nAChR compounds: axial, oral, forelimb AIMs; for AIM subtypes significantly affected by nAChR compounds / Decrease in total AIM scores: severe dopaminergic lesion; for Decrease in total AIM scores: maximal decrease over the treatment periods, L-dopa 6 or 8 mg/kg plus benserazide 15 mg/kg sc; for Reduction in L-dopa-induced AIMs: range over the series, rats with severe nigrostriatal damage; for Total AIMs score: summary table, L-dopa 6 or 8 mg/kg plus benserazide, group not stated
# [8] = test system: ^3H-dopamine release from rat striatal synaptosomes; conditions: read-out: EC50 for 3H-dopamine release; rat striatum; ref Zwart et al., 2008; cited from earlier work
# [9] = test system: forelimb use asymmetry in 6-OHDA lesioned rats; assay: Limb use asymmetry test; assay type: in vivo, rat; conditions: for % Contralateral limb use, nAChR compound: 5 min period, mean ± S.E.M of 5–9 rats
# Method in brief: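 Unilateral intracranial 6-OHDA lesions in rats (230–250 g). Forelimb use was rated over 5 min, once before and once 60 min after sc L-dopa plus benserazide (8.0 or 6.0 mg/kg plus 15 mg/kg, depending on study). The read-out was % contralateral limb use. Test compound was given by minipump or sc injection. In one study, testing was 4 wk after L-dopa treatment began.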
# [10] = rats with severe dopaminergic lesions, ref Bordia et al., 2010
# Sequence of muscle nAChRs (P07510 23-517): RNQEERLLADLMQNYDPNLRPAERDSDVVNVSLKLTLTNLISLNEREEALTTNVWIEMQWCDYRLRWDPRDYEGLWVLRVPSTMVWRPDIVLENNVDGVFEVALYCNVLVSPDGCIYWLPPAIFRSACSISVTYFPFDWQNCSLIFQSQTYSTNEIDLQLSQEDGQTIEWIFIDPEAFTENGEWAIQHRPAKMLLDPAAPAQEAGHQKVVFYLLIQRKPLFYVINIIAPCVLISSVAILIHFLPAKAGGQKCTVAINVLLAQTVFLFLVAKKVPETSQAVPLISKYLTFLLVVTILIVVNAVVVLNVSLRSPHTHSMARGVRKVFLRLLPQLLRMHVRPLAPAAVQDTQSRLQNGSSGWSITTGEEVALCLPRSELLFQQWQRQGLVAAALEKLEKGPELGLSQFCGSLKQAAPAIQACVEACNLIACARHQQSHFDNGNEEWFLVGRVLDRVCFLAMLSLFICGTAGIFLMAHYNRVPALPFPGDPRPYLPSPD
# Sequence of muscle nAChRs (Q07001 22-517): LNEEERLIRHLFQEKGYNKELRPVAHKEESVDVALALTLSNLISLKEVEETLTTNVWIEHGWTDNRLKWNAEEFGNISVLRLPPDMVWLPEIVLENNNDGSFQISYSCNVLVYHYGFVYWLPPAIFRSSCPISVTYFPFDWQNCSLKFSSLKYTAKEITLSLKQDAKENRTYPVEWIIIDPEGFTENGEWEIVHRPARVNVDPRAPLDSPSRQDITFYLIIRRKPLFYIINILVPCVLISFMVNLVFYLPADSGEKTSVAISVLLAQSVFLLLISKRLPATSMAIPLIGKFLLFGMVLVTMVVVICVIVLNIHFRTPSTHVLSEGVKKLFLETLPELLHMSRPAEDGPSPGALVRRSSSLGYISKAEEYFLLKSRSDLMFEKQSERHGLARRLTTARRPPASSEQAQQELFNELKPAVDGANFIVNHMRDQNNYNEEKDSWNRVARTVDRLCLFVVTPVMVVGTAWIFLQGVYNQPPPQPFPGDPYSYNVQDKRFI
# Sequence of muscle nAChRs (P11230 24-501, further chain): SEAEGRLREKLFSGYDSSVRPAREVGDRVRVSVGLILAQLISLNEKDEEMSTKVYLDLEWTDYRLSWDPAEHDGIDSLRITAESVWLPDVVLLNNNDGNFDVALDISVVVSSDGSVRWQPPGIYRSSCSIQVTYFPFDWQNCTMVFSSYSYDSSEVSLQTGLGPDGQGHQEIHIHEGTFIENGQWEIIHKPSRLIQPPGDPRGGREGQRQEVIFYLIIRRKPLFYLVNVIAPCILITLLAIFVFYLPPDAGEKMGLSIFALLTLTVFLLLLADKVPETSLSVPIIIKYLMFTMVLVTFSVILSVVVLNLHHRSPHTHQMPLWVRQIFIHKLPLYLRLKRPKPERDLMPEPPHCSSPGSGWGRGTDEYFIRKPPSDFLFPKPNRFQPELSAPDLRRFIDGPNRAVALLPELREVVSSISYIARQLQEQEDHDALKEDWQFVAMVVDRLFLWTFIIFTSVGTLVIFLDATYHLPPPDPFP
# Sequence of muscle nAChRs (P02708 21-457): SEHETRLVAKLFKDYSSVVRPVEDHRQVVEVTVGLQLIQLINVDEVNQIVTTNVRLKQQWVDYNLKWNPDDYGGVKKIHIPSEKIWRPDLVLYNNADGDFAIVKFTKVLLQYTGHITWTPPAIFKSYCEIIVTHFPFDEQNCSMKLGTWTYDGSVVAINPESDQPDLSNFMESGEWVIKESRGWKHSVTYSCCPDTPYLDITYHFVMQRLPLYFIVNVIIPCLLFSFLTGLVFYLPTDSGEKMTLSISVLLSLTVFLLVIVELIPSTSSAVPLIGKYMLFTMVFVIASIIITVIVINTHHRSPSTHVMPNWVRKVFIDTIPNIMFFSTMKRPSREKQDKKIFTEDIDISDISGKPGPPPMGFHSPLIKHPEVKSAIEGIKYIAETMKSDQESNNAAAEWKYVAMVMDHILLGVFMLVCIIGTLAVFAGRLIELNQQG
# Sequence of human α7 nAChRs (P36544 23-502): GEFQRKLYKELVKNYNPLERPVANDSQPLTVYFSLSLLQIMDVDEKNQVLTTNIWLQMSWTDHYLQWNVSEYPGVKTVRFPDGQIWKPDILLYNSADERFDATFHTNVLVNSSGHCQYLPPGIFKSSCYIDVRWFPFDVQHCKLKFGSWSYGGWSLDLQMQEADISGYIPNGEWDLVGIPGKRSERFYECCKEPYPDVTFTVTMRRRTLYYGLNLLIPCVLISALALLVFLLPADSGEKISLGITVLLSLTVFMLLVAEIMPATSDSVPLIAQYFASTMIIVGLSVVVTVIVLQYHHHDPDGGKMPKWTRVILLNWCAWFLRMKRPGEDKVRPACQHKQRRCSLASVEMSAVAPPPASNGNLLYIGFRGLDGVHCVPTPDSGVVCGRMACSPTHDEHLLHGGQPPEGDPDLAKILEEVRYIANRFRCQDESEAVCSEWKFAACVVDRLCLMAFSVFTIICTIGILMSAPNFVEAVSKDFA
# Sequence of human α3β4 nAChRs (P32297 32-505): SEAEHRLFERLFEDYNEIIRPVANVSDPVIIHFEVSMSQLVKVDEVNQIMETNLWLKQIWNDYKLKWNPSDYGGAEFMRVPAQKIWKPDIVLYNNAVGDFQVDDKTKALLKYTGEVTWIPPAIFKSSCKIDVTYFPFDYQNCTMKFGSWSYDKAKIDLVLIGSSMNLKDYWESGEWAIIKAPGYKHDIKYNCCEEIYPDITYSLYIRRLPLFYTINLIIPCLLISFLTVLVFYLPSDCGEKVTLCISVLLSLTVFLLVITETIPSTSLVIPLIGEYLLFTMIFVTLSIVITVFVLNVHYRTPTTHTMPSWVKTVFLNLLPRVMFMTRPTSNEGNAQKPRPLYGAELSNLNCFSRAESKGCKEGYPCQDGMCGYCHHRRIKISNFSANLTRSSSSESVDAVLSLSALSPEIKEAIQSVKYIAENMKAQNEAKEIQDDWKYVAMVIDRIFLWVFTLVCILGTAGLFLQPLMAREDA
# Sequence of human α3β4 nAChRs (P30926 22-498): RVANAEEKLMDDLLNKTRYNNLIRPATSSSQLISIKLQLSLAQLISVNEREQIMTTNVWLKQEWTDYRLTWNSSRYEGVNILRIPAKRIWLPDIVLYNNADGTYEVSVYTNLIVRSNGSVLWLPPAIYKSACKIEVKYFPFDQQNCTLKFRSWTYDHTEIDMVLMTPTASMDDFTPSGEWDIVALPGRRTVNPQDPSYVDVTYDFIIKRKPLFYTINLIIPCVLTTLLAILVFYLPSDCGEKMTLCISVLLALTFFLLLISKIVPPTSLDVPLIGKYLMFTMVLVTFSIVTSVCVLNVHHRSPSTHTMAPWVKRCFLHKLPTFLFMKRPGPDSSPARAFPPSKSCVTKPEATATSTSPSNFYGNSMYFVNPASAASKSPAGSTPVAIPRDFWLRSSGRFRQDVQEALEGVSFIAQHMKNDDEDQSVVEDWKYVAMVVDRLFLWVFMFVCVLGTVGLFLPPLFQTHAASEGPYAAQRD
smiles,measurement,setting,value
c1cncc(OC[C@@H]2CCN2)c1 [A85380],Effect on L-dopa-induced AIMs,"[1]; 6-OHDA lesioned rats, ref Huang et al., 2011b",reduced L-dopa-induced AIMs
CN1CCC[C@H]1c1cccnc1 [Nicotine],Ki,[2],3.5 µM
same,AIM subtypes significantly affected by nAChR compounds,[3]; [10],Oral = forelimb
same,Decrease in total AIM scores,[3]; [10],35%
same,Total AIMs score,[3]; [10],~75
same,Persistence of the effect on L-dopa-induced AIMs with treatment,"[1]; study ended at this time, ref Bordia et al., 2008, Bordia et al., 2010",at least 4 months
same,Effect on L-dopa-induced dyskinesias,[4],reduced several components of L-dopa-induced dyskinesias
"OCCCCC#Cc1cncc(OC[C@@H]2CCN2)c1 [Sazetidine, 6-(5-(((S)-azetidin-2-yl)methoxy)pyridine-3-yl)hex-5-yn-1-ol]",Ki,[5],3.3 µM
same,Ki,[6],0.03 ± 0.002 µM
same,Ki,[2],0.18 ± 0.084 µM
same,Effect on L-dopa-induced AIMs,"[7]; 0.5 mg/kg sc twice daily, L-dopa 8 mg/kg plus benserazide",no effect
same,Effect on L-dopa-induced AIMs,"[7]; 1.0 mg/kg sc twice daily, L-dopa 8 mg/kg plus benserazide, P < 0.05","decline in total, oral and forelimb AIMs"
same,Effect on L-dopa-induced AIMs,"[7]; 2.0 mg/kg sc twice daily, compared with 1.0 mg/kg dose, data not shown",Results were similar
same,AIM subtypes significantly affected by nAChR compounds,[7],Oral = forelimb
same,Decrease in total AIM scores,[7],23%
same,Reduction in L-dopa-induced AIMs,[7],23–32%
same,Total AIMs score,[7],~75
same,EC50,[8],0.001 µM
CN[C@@H](C)C/C=C/c1cncc(OC)c1 [TC-2696],Ki,"[5]; read-out: Ki α7 nAChRs, membrane binding, 3H-epibatidine, average ± SEM",85 µM
same,Effect on L-dopa-induced AIMs,"[7]; 1.0 mg/kg/d via minipump, L-dopa 8 mg/kg plus benserazide 15 mg/kg sc",fewer total L-dopa-induced AIMs
same,Effect on L-dopa-induced AIMs,"[7]; […] via minipump, L-dopa 8 mg/kg plus benserazide","results similar to those at the 1.0 mg/kg/d dose of the compound, except for a significant decline in forelimb AIMs"
same,AIM subtypes significantly affected by nAChR compounds,[7],Axial > forelimb
same,Decrease in total AIM scores,[7],30%
same,Reduction in L-dopa-induced AIMs,[7],23–32%
same,Total AIMs score,[7],~75
same,"% Contralateral limb use, nAChR compound",[9]; OFF L-dopa (before L-dopa),3.27 ± 1.5%
same,"% Contralateral limb use, nAChR compound",[9]; ON L-dopa (60 min after L-dopa),35.6 ± 13.1%
same,Effect on parkinsonism (forepaw asymmetry test),[9]; result in words,no significant effect
c1cnc2cc3c(cc2n1)[C@@H]1CNC[C@H]3C1 [Varenicline],Decrease in total AIM scores,"[3]; severely lesioned rats, non-significant, ref Huang et al., 2011b",10%
same,Total AIMs score,"[3]; severely lesioned rats, ref Huang et al., 2011b",~60
CNC1(C)C2CCC(C2)C1(C)C (stereo not shown) [mecamylamine],Effect on L-dopa-induced AIMs,"[1]; parkinsonian rats, ref Bordia et al., 2010",attenuated AIMs
